Active and inactive are the calls of the source.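 Rule for the calls: active = recombinant frequency cut at least fourfold versus the solvent-only control; inactive = reduction in recombinant frequency below fourfold.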
Tested on: E. coli recBCD-deletion with H. pylori AddAB/RecA, Hfr recombination, colony count
Assay: recombination inhibition in AddAB/RecA E. coli, late-stage follow-up, counter-screen for AddAB inhibitor project, colony formation, p(addAB), p(recA), 100 µM (AID 623954)
Conditions: at 100 µM; hits give high values
How it was run: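 Test system – ΔrecBCD E. coli with H. pylori AddAB/RecA plasmids · Measured by – differential plating counting His+ StrR recombinant colonies · Reagent – HfrH E. coli donor mixed 1:10 with recipient · Dosing – single dose of 100 µM compound · Read-out – fold drop in recombinant frequency relative to DMSO · Controls – DMSO-treated culture · Repeats – duplicate experiments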

Row | SMILES | fold reduction of recombinant frequency
1 | N#Cc1c(NC(=O)c2ccc([N+](=O)[O-])o2)sc2c1CCC2 | 20
2 | CNC(=O)c1c(NC(=O)c2nc(SCc3ccccc3)ncc2Cl)sc2c1CCCC2 | 2 (inactive)
3 | CCn1cc(C(=O)O)c(=O)c2cc(F)c(N3CCN(C(=S)Nc4cccc(C(F)(F)F)c4)CC3)cc21 | 8

Reference: PubChem BioAssay AID623954 (The Scripps Research Institute Molecular Screening Center, 2012)
